Measured values: ChEMBL document CHEMBL4011638, “Semisynthetic Flavone-Derived Antimicrobials with Therapeutic Potential against Methicillin-Resistant Staphylococcus aureus (MRSA)” (J Med Chem, 2017)
In brackets after ≈: the same amount, converted by molar mass. Activity calls are given as the source filed them. No cut-off for these calls is given here.

What was measured:
[1] = Cytotoxicity against human Corneal fibroblasts assessed cell viability at 50 uM after 24 hrs by Cell Titer-Glo luminescent assay; type: cell-based, Corneal fibroblast; settings: read-out: Activity
In short: (§1)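 ATP luminescence viability in human corneal fibroblasts, ~10000 cells per well, duplicate wells. After 24 h exposure the plate is equilibrated 0.5 h at 22 °C before Cell Titer-Glo addition and luminescence read. 1% Triton X-100 serves as positive control, medium-treated cells as negative control. Biological replicates.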

[2] = Cytotoxicity against human Corneal fibroblasts assessed cell viability at 30 uM after 24 hrs by Cell Titer-Glo luminescent assay; type: cell-based, Corneal fibroblast; settings: read-out: Activity; in short: as §1
Staphylococcus aureus [3] = test: Antibacterial activity against methicillin-sensitive Staphylococcus aureus ATCC 29737 after 24 hrs by broth microdilution method; type: functional; settings: ATCC 29737, 24 h
In short: (§2)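 Broth microdilution per CLSI in cation-adjusted Mueller−Hinton broth, in tubes. Compounds dissolved in H2O or DMF, then diluted in PBS to 1000 μg/mL stocks. Serial 2-fold dilutions were made, with final DMF 2.5%. Organisms were grown on TSA at 35 °C for 20 h and adjusted to ~5× 10^5 CFU/mL. Tubes were incubated at 35 °C for 24 h. MIC was the lowest concentration with no visible growth versus control. Biological replicates.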

Staphylococcus aureus [4] = test: Bactericidal activity against methicillin-resistant Staphylococcus aureus DM9808R assessed as log reduction in bacterial count at 4 times MIC up to 2 hrs by time kill assay; type: functional
In short: (§3)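 Time-kill. Starting inoculum 10^5−10^6 CFU/mL, exposed to 0.5×, 1×, 2× and 4× MIC at 35 °C. Colonies were counted after 24 h at 35 °C and CFU/mL calculated. Biological replicates.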

Staphylococcus aureus [5] = test: Bactericidal activity against methicillin-resistant Staphylococcus aureus DM21455 assessed as log reduction in bacterial count at 2 times MIC up to 30 mins by time kill assay; type: functional; in short: as §3
Staphylococcus aureus [6] = test: Antibacterial activity against methicillin-resistant Staphylococcus aureus ATCC 700699 infected in C57BL6 mouse corneas assessed as log reduction in bacterial burden at 0.5 % dosed at 1 day post infection administered 5 times daily for 3 days; type: functional
In short: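 C57BL6 mice, 6−8 weeks old, 20−30 g, anesthetized with ketamine/xylazine; four per group. Three 1 mm scratches were made on the right cornea and 10 μL of a 6 × 10^8 CFU/mL MRSA ATCC 700699 suspension was applied. From day 1 post infection, agents in PBS (12 mM, pH 7.2) were given topically 5 times daily for 3 days; PBS alone as control. Corneas were homogenized in 0.9% NaCl with 0.25% BSA and plated on TSA for 48 h at 35 °C.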

[7] = Cytotoxicity against human Corneal fibroblasts assessed cell viability at 100 uM after 24 hrs by Cell Titer-Glo luminescent assay; type: cell-based, Corneal fibroblast; settings: read-out: Activity; in short: as §1
Staphylococcus aureus [8] = test: Antibacterial activity against methicillin-resistant Staphylococcus aureus ATCC 700699 after 24 hrs by broth microdilution method; type: functional; settings: ATCC 700699, 24 h; in short: as §2
Staphylococcus aureus [9] = test: Antibacterial activity against Staphylococcus aureus ATCC 29213 after 17 passages; type: functional
[10] = Cytotoxicity in human Corneal fibroblasts assessed as LDH release at 80 uM after 24 hrs; type: cell-based; settings: corneal fibroblast
In short: (§4)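 Human corneal fibroblasts are exposed to test samples for 24 h, and cytotoxicity is read as LDH leakage into the medium. Biological replicates.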

[11] = Cytotoxicity in human Corneal fibroblasts assessed as LDH release at 30 uM after 24 hrs; type: cell-based; settings: corneal fibroblast; in short: as §4
Staphylococcus aureus [12] = test: Antibacterial activity against methicillin-resistant Staphylococcus aureus DM 9808R after 24 hrs by broth microdilution method; type: functional; in short: as §2
Staphylococcus aureus [13] = test: Bactericidal activity against methicillin-resistant Staphylococcus aureus DM9808R assessed as log reduction in bacterial count at 2 times MIC up to 2 hrs by time kill assay; type: functional; in short: as §3
Staphylococcus aureus [14] = test: Antibacterial activity against methicillin-sensitive Staphylococcus aureus ATCC 6538 after 24 hrs by broth microdilution method; type: functional; settings: ATCC 6538, 24 h; in short: as §2
[15] = Cytotoxicity in human Corneal fibroblasts assessed as LDH release at 50 uM after 24 hrs; type: cell-based; settings: corneal fibroblast; in short: as §4
Staphylococcus aureus [16] = test: Antibacterial activity against methicillin-resistant Staphylococcus aureus BAA-38 after 24 hrs by broth microdilution method; type: functional; settings: BAA-38, 24 h; in short: as §2
Staphylococcus aureus [17] = test: Antibacterial activity against methicillin-resistant Staphylococcus aureus DB68004 after 24 hrs by broth microdilution method; type: functional; settings: DB68004, 24 h; in short: as §2
Staphylococcus aureus [18] = test: Antibacterial activity against methicillin-resistant Staphylococcus aureus DB6506 after 24 hrs by broth microdilution method; type: functional; settings: DB6506, 24 h; in short: as §2
Staphylococcus aureus [19] = test: Antibacterial activity against methicillin-sensitive Staphylococcus aureus DM4583R after 24 hrs by broth microdilution method; type: functional; in short: as §2
Bacillus cereus = test: Antibacterial activity against Bacillus cereus ATCC 11778 after 24 hrs by broth microdilution method; type: functional; settings: ATCC 11778, 24 h
In short: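 MIC by CLSI broth microdilution in cation-adjusted Mueller–Hinton broth, tubes. Compounds in H2O or DMF, diluted in PBS to 1000 μg/mL stocks, then serial 2-fold dilutions (final DMF 2.5%). Inoculum ~5×10^5 CFU/mL from TSA plates grown 35 °C 20 h. Incubation 35 °C 24 h; MIC = no visible growth vs control. Biological replicates.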

Staphylococcus aureus [20] = test: Antibacterial activity against methicillin-resistant Staphylococcus aureus DM 21455 after 24 hrs by broth microdilution method; type: functional; settings: DM 21455, 24 h; in short: as §2
[21] = Cytotoxicity against human Corneal fibroblasts assessed cell viability at 80 uM after 24 hrs by Cell Titer-Glo luminescent assay; type: cell-based, Corneal fibroblast; settings: read-out: Activity; in short: as §1
Staphylococcus aureus [22] = test: Antibacterial activity against methicillin-resistant Staphylococcus aureus DB57964 after 24 hrs by broth microdilution method; type: functional; settings: DB57964, 24 h; in short: as §2
Staphylococcus aureus [23] = test: Induction of plasma membrane permeability in methicillin-resistant Staphylococcus aureus DM9808R assessed as increase in fluorescence intensity at 12.5 ug/ml measured every 1 sec for 50 mins by SYTOX green dye based fluorimetric assay; type: functional
In short: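 Exponential-phase MRSA DM9808R grown on TSA, washed twice and resuspended in PBS (10 mM, pH 7) to OD600 0.2. Cells were loaded with 0.3 μM SYTOX Green in the dark until fluorescence stabilized. Test samples were then added (final DMF 0.5%). Fluorescence at ex 504/em 523 nm was recorded every 1 s for 50 min. Biological replicates.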

Staphylococcus aureus [24] = test: Antibacterial activity against methicillin-sensitive Staphylococcus aureus DM4400R after 24 hrs by broth microdilution method; type: functional; in short: as §2
Lipid bilayer = test: Membrane permeabilization activity in DOPE/DOPG large unilamellar liposomes assessed as leakage of calcein at 1:4 compound to lipid ratio by fluorescence assay
In short: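 Calcein-loaded 100 nm LUVs of DOPE/DOPG (3:1, w/w), made by film hydration in 80 mM calcein, 100 mM NaCl, 50 mM HEPES, 0.3 mM EDTA, pH 7.4. Liposomes 50 μM, 0.5% DMF, room temperature. Read at ex 490/em 520 nm every 2 min for 30 cycles. % leakage normalized to 0.1% Triton X-100 (100%) and 0.5% DMF (0%). Biological replicates.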

`COC(=O)[C@H](CCCNC(=N)N)NC(=O)COc1cc(O)c2c(=O)c(OCC(=O)N[C@@H](CCCNC(=N)N)C(=O)OC)c(-c3ccc(OC)cc3)oc2c1CC=C(C)C` gave a viability at 24 h, 50 µM [1] of 97.7%, a viability at 24 h, 30 µM [2] of 98.2% and an MIC (Staphylococcus aureus [3]) of 1.56 µg/mL (≈ 1.89 µM). The Activity (Staphylococcus aureus [4]) was 3 deltalog10CFU/ml, the Activity (Staphylococcus aureus [5]) was 3 deltalog10CFU/ml and the Activity (Staphylococcus aureus [6]) was 2.95 deltalog10CFU/ml. For the same compound, the viability at 24 h, 100 µM [7] was 57.7%, the MIC (Staphylococcus aureus [8]) was 3.13 µg/mL (≈ 3.79 µM) and the Activity (Staphylococcus aureus [9]) was “Active”. The Activity [10] was 18.62%, the Activity [11] was -2.3% and the MIC (Staphylococcus aureus [12]) was 3.8 µM (≈ 3.13 µg/mL). It also gave an Activity (Staphylococcus aureus [13]) of 3 deltalog10CFU/ml, an MIC (Staphylococcus aureus [14]) of 1.56 µg/mL (≈ 1.89 µM) and an Activity [15] of 0.05%. The MIC (Staphylococcus aureus [16]) was 3.13 µg/mL (≈ 3.79 µM), the MIC (Staphylococcus aureus [17]) was 3.13 µg/mL (≈ 3.79 µM) and the MIC (Staphylococcus aureus [18]) was 3.13 µg/mL (≈ 3.79 µM). The MIC (Staphylococcus aureus [19]) was 1.56 µg/mL (≈ 1.89 µM), the MIC (Bacillus cereus) was 3.8 µM (≈ 3.13 µg/mL) and the MIC (Staphylococcus aureus [20]) was 1.9 µM (≈ 1.57 µg/mL). The viability at 24 h, 80 µM [21] was 69.3%, the MIC (Staphylococcus aureus [22]) was 3.13 µg/mL (≈ 3.79 µM) and the Activity (Staphylococcus aureus [23]) was “Active”. It also gave an MIC (Staphylococcus aureus [24]) of 3.13 µg/mL (≈ 3.79 µM) and an Activity (Lipid bilayer) of 46%.
